Experimental data reported in ChEMBL document CHEMBL2424622, “Development of amino-pyrimidine inhibitors of c-Jun N-terminal kinase (JNK): kinase profiling guided optimization of a 1,2,3-benzotriazole lead” (Bioorg Med Chem Lett, 2013).

Legend:
[1] = target: Focal adhesion kinase 1 (Homo sapiens) (UniProt Q05397); assay: Competitive binding affinity to PTK2 (unknown origin) at 10 uM in presence of ATP relative to control
Method in brief: (§1)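 In vitro ATP-site competition binding assay across a diverse panel of 128 kinases, with compound tested at a single concentration. Kinase selectivity scores (S15) were calculated from the panel profiles.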

[2] = target: T1, Cytoplasmic tyrosine-protein kinase BMX (Homo sapiens) (UniProt P51813); assay: Competitive binding affinity to BMX (unknown origin) at 10 uM in presence of ATP relative to control
T1 sequence (whole entry): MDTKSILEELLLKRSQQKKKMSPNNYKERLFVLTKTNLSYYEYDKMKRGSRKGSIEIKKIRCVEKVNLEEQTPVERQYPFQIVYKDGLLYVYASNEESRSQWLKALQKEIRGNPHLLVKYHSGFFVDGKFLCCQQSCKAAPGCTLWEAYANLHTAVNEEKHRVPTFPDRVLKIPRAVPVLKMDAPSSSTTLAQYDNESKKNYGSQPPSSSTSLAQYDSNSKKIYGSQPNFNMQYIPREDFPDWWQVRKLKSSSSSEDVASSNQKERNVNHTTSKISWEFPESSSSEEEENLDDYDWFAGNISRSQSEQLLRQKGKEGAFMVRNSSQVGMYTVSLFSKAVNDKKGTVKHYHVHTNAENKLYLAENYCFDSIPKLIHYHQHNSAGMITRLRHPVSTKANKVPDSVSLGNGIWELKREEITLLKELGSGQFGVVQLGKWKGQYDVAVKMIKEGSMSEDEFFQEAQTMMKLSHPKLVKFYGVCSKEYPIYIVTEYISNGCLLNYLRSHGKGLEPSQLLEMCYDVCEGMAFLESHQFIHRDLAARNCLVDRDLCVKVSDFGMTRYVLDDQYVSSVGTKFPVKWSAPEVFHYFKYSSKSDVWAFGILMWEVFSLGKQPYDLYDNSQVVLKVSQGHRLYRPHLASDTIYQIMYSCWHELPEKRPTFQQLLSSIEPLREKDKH

[3] = target: T2, Ephrin type-B receptor 4 (Homo sapiens) (UniProt P54760); assay: Competitive binding affinity to EPHB4 (unknown origin) at 10 uM in presence of ATP relative to control
T2 sequence (whole entry): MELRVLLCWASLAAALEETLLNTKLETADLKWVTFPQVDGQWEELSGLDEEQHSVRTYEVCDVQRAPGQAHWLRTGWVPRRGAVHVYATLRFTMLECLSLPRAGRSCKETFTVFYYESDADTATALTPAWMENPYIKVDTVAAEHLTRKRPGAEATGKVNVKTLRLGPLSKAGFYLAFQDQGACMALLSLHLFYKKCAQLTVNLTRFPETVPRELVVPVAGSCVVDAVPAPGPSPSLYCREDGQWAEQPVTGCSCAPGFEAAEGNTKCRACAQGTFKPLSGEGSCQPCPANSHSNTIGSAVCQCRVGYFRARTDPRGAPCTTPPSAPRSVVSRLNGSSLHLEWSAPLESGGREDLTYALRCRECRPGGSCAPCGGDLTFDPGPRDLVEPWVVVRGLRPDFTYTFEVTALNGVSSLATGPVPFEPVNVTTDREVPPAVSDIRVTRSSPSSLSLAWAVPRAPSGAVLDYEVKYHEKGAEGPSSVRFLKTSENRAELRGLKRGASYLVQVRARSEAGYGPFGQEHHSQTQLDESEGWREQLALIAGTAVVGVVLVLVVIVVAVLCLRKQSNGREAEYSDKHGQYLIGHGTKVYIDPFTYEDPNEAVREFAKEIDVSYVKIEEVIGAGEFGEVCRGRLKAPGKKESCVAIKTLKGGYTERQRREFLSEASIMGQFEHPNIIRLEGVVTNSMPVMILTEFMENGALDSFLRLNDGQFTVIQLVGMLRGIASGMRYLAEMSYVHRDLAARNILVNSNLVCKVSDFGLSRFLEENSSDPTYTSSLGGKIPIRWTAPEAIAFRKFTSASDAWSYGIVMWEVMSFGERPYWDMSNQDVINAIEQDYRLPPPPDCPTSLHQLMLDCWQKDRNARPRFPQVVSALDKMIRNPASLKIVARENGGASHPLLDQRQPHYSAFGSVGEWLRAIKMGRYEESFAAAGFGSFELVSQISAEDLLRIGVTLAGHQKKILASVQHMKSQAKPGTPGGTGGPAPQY
Method in brief: (§2)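 In vitro ATP-site competition binding assay, part of profiling against a diverse panel of 128 kinases. Each compound was tested at a single concentration of 10 µM. Kinome selectivity was summarized as S15 selectivity scores.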

[4] = target: Serine/threonine-protein kinase PAK 3 (Homo sapiens) (UniProt O75914); assay: Competitive binding affinity to PAK3 (unknown origin) at 10 uM in presence of ATP relative to control; method in brief: as §1
[5] = target: T3, Ephrin type-A receptor 3 (Homo sapiens) (UniProt P29320); assay: Competitive binding affinity to EPHA3 (unknown origin) at 10 uM in presence of ATP relative to control; method in brief: as §2
T3 sequence (whole entry): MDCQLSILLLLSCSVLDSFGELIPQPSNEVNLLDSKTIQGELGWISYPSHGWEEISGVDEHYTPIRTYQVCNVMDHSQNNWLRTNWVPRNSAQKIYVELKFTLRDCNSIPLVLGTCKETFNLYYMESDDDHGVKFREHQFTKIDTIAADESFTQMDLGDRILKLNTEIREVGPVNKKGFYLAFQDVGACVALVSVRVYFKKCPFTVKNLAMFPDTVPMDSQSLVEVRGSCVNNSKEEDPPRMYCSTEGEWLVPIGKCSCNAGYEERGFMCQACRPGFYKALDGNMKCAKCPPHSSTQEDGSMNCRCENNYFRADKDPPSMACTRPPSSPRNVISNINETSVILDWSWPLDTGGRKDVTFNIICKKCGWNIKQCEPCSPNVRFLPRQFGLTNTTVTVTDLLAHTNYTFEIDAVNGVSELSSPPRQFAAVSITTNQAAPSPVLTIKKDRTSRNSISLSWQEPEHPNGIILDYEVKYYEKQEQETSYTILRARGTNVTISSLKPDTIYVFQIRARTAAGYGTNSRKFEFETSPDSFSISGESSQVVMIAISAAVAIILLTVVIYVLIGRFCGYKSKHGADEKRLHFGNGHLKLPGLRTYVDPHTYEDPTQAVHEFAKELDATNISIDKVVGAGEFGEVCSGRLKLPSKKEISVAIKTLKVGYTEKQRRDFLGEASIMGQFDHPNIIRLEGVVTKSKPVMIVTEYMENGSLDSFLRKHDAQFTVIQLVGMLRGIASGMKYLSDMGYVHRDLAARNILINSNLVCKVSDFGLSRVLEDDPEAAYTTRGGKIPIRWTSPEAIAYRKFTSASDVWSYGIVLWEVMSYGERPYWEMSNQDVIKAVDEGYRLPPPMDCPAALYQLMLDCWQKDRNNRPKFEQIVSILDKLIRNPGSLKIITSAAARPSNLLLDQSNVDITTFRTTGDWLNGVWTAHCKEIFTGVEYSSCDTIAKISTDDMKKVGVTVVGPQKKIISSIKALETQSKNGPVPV

Serine/threonine-protein kinase PAK 3 (Homo sapiens), sequence (O75914 whole entry, looked up): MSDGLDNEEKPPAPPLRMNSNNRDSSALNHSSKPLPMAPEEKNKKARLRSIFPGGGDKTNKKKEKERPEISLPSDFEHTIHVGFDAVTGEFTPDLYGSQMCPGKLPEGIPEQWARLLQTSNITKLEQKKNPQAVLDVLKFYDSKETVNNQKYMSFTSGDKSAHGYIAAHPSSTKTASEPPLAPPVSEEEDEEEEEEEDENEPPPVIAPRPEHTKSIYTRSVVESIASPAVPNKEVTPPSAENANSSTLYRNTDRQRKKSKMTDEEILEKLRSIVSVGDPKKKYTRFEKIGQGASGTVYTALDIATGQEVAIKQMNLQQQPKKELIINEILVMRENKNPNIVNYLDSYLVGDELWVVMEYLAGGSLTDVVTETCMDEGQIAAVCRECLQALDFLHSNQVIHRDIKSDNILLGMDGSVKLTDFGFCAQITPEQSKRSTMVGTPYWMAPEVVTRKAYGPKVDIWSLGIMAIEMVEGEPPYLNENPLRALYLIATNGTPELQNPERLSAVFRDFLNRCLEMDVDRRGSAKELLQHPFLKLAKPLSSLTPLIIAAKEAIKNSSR
Focal adhesion kinase 1 (Homo sapiens), sequence (Q05397 2-1052 limits assumed): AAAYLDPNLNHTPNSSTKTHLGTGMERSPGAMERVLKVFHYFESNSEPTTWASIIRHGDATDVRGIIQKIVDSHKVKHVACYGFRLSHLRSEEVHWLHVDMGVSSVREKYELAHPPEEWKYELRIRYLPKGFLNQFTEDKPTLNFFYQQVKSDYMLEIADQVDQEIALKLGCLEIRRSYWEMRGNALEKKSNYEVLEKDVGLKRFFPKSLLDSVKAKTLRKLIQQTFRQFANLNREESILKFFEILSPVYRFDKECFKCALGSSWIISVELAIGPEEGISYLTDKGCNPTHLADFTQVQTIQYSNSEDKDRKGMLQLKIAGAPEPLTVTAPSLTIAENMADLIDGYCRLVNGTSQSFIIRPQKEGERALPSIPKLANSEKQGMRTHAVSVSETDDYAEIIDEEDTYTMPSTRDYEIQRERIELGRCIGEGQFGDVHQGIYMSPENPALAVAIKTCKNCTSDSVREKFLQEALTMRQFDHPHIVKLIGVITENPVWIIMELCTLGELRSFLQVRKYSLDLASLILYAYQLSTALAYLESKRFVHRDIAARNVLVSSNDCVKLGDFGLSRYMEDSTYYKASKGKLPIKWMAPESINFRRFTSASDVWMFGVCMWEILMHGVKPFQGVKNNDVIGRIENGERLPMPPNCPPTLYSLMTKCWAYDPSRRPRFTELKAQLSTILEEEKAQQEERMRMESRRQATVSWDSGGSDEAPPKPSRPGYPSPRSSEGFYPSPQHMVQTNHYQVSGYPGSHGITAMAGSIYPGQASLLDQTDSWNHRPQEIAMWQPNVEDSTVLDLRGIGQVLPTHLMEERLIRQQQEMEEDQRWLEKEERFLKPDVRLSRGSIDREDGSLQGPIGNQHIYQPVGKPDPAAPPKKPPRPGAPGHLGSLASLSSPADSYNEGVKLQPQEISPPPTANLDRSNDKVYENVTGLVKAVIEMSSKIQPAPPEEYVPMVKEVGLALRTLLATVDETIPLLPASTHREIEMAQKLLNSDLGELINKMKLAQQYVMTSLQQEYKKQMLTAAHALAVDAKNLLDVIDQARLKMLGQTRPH

Row | SMILES | inhibition [1] [%] | inhibition [2] [%] | inhibition [3] [%] | inhibition [4] [%] | inhibition [5] [%]
1 | O[C@H]1CC[C@H](Nc2nccc(-n3ccc4ccccc43)n2)CC1 | < 50 | < 50 | < 50 | < 50 | < 50
2 | N[C@H]1CC[C@H](Nc2nccc(-n3nnc4ccccc43)n2)CC1 | < 50 | < 50 | < 50 | 90 | 82
3 | O=C([C@H]1CC[C@H](Nc2nccc(-n3nnc4ccccc43)n2)CC1)N1CCOCC1 | < 50 | < 50 | < 50 | < 50 | < 50

Continued, values first:

Row | inhibition [1] [%] | inhibition [2] [%] | inhibition [3] [%] | inhibition [4] [%] | inhibition [5] [%] | SMILES
4 | < 50 | < 50 | < 50 | 75 | < 50 | O[C@H]1CC[C@H](Nc2nccc(-n3ncc4ccccc43)n2)CC1
5 | 85 | < 50 | 100 | 99 | 93 | O[C@H]1CC[C@H](Nc2nccc(-c3n[nH]c4ccccc34)n2)CC1
6 | < 50 | < 50 | < 50 | 76 | < 50 | O[C@H]1CC[C@H](Nc2nccc(-n3nnc4ccccc43)n2)CC1
